Assay [1] concerns the target Endothelin receptor, ET-A/ET-B (Homo sapiens) (UniProt P24530+P25101). The assay can be described thus: (§1) Antagonism of sarafotoxin S6c-induced vasoconstriction in rabbit pulmonary artery at both ETA and ETB receptors. In kind it is functional. As to conditions: Oryctolagus cuniculus; target entry is the homologue from another species. The method in brief:
(§2)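 Rabbit pulmonary artery, endothelium-denuded 5-mm rings in Krebs-Henseleit, 95% O2-5% CO2, 37 °C, isometric tension. Compound added 15 min before cumulative sarafotoxin S6c. Tension normalized to 60 mM KCl response. Antagonism given as pA2 (van Rossum) or pD2' value; n in parentheses.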

Assay [2] has as its target T1, Endothelin-1 receptor (Sus scrofa) (UniProt Q29010).
T1 sequence (whole entry): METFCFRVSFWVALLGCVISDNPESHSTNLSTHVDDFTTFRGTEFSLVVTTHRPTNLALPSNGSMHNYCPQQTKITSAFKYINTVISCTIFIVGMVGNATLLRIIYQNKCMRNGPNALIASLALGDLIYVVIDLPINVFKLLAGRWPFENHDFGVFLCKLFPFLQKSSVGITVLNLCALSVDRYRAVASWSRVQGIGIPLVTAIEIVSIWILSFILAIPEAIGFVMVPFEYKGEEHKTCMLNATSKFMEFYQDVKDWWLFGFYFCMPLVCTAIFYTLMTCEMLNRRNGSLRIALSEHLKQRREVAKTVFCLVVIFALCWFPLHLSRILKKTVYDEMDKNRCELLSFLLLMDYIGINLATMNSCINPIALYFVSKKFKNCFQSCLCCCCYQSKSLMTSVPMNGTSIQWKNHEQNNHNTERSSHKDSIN
The assay can be described thus: Endothelin A receptor agonist activity as maximum vasoconstriction in porcine coronary artery. Type of assay: functional, tissue-based. Put shortly: (§3)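 Porcine right coronary artery, endothelium-denuded helical strips in Krebs-Henseleit, 37 °C, isometric tension. Compound applied cumulatively, up to 1 μM. Maximal contraction expressed as % of 60 mM KCl-induced tension; n in parentheses.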

The target in assay [3] is T1, Endothelin-1 receptor (Sus scrofa). The assay can be described thus: Tested for the ETA receptor agonist activity by measuring maximum vasoconstriction in porcine coronary artery. Type of assay: functional, tissue-based. The method in brief: as §3
Assay [4] has as its target T2, Endothelin-1 receptor (Sus scrofa, UniProt Q29010).
T2 sequence (Q29010 whole entry): T1 sequence (whole entry)
The assay can be described thus: ETA receptor antagonist activity was measured by inhibition of ET-1 induced vasoconstriction in isolated porcine coronary artery. In kind it is functional, tissue-based. As to conditions: read-out: pA2 (converted). Put shortly: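 Porcine right coronary artery, endothelium-denuded 2 × 5-mm helical strips in Krebs-Henseleit, 95% O2-5% CO2, 37 °C, isometric tension. Compound added 15 min before cumulative ET-1. Tension normalized to 60 mM KCl. pA2 by van Rossum's method; n in parentheses.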

Assay [5] addresses T2, Endothelin-1 receptor. The assay can be described thus: Tested for the competitive binding versus [125I]- ET-1 determined in porcine cardiac ventricular membrane for Endothelin A receptor. The method in brief:
(§4)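 Membranes (porcine cardiac ventricle at 12 μg/mL for ETA; bovine cerebrum at 150 μg/mL for ETB) in pH 7.2 Tris/EGTA/Mg acetate/0.1% BSA buffer with protease inhibitors. Incubated with 100 pM [125I]ET-1 and varied compound for 1 h at 25 °C, then filtered and counted by gamma counter. IC50 given as mean ± SEM of ≥3 determinations.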

The target of assay [6] is T3, Endothelin receptor, ET-A/ET-B (Homo sapiens, UniProt P24530+P25101).
T3 sequence (P24530 whole entry): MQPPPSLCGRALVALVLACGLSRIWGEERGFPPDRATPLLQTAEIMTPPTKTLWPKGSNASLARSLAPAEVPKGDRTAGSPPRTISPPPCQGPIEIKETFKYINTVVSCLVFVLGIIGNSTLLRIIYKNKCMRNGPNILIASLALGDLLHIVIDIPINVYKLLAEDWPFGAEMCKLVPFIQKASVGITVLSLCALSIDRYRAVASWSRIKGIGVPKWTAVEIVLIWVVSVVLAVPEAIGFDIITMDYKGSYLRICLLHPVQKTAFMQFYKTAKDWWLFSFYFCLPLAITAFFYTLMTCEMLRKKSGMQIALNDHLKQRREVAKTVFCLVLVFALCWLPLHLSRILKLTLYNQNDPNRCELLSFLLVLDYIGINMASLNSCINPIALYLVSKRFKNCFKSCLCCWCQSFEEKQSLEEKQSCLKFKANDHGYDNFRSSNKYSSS
T3 sequence (P25101 whole entry): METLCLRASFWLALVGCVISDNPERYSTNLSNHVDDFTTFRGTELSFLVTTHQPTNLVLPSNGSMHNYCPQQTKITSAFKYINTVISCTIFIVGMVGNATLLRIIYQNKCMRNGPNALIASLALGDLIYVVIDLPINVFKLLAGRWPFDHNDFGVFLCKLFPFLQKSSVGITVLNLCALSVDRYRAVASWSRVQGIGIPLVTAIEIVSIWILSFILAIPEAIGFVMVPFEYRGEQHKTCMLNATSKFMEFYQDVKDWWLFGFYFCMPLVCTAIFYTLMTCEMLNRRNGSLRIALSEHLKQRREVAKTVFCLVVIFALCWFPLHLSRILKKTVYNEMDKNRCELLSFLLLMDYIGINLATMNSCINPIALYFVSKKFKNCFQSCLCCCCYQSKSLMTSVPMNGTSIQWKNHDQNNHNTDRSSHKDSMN
The description is as §1. Type of assay: functional, Oryctolagus cuniculus. As to conditions: target entry is the homologue from another species. Put shortly: as §2

Assay [7] has as its target T4, Endothelin receptor type B (Bos taurus, UniProt P28088).
T4 sequence (P28088 whole entry): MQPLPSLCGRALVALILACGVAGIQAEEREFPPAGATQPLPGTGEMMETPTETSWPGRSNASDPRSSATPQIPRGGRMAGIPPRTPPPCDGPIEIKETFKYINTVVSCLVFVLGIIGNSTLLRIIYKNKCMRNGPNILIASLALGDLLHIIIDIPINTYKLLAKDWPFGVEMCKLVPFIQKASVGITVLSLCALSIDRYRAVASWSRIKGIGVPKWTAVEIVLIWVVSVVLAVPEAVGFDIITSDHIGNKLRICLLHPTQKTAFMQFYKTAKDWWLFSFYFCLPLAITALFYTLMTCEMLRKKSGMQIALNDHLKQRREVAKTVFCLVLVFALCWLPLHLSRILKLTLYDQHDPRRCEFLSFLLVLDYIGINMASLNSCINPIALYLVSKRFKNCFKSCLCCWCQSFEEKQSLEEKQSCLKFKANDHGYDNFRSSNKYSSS
As to the kind of experiment: Tested for the competitive binding versus [125I]- ET-1 determined in bovine cerebrum membrane for Endothelin B receptor. Type of assay: cell membranes. The method in brief: as §4

For orientation: IC50 means the concentration at which inhibition is half-maximal. Low values mean greater potency in that assay, high ones weaker potency in that assay. As usually defined, the pA2 is the negative logarithm of the molar antagonist concentration that doubles the agonist concentration needed for the same response.

For the compound `CC[C@H](C)[C@H](NC(=O)[C@H](CC1CCCCC1)NC(=O)[C@@H](NC(=O)[C@H](CC(C)C)NC(=O)[C@H](Cc1c[nH]cn1)NC(=O)[C@@H]1CSSC[C@@H](N)C(=O)N[C@@H](CO)C(=O)N[C@@H]2CSSC[C@H](NC(=O)[C@H](CCC(=O)O)NC(=O)[C@@H](CCCCN)NC(=O)[C@@H](CC(=O)O)NC(=O)[C@@H](CCSC)NC(=O)[C@H](CC(C)C)NC(=O)[C@@H](CO)NC(=O)[C@H](CO)NC2=O)C(=O)N[C@@H](C(C)C)C(=O)N[C@H](Cc2ccc(O)cc2)C(=O)N[C@@H](Cc2ccccc2)C(=O)N1)[C@@H](C)O)C(=O)N[C@@H](Cc1c[nH]c2ccccc12)C(=O)O`, the pD2 in assay [1] stood at 7.8. Besides, the Max vasoconstriction in assay [2] was 2.

In assay [3], `CC[C@H](C)[C@H](NC(=O)[C@H](CC(C)C)NC(=O)[C@@H](NC(=O)[C@H](CC(C)C)NC(=O)[C@H](Cc1c[nH]cn1)NC(=O)[C@@H]1CSSC[C@@H](N)C(=O)N[C@@H](CO)C(=O)N[C@@H]2CSSC[C@@H](NC(=O)[C@H](CCC(=O)O)NC(=O)[C@@H](CCCCN)NC(=O)[C@H](CC(=O)O)NC(=O)[C@@H](CCSC)NC(=O)[C@H](CC(C)C)NC(=O)[C@@H](CO)NC(=O)[C@H](CO)NC2=O)C(=O)N[C@@H](C(C)C)C(=O)N[C@H](Cc2ccc(O)cc2)C(=O)N[C@@H](Cc2ccccc2)C(=O)N1)[C@H](C)O)C(=O)N[C@@H](Cc1c[nH]c2ccccc12)C(=O)O` showed a Max vasoconstriction of 4. In assay [1], this compound showed a pD2 of 8.7.

Turning to `CC[C@H](C)[C@H](NC(=O)[C@H](CC(C)(C)C)NC(=O)[C@@H](NC(=O)[C@H](CC(C)C)NC(=O)[C@H](Cc1c[nH]cn1)NC(=O)[C@@H]1CSSC[C@H](N)C(=O)N[C@@H](CO)C(=O)N[C@H]2CSSC[C@H](NC(=O)[C@H](CCC(=O)O)NC(=O)[C@H](CCCCN)NC(=O)[C@H](CC(=O)O)NC(=O)[C@H](CCSC)NC(=O)[C@H](CC(C)C)NC(=O)[C@H](CO)NC(=O)[C@H](CO)NC2=O)C(=O)N[C@@H](C(C)C)C(=O)N[C@@H](Cc2ccc(O)cc2)C(=O)N[C@@H](Cc2ccccc2)C(=O)N1)[C@@H](C)O)C(=O)N[C@@H](Cc1c[nH]c2ccccc12)C(=O)O`, at Endothelin-1 receptor [4], the Kb was 39.8 nM. The IC50 at Endothelin-1 receptor [5] is 0.7 nM; in assay [7], 0.25 nM. The pA2 in assay [6] worked out at 8.4.
